Screens deposited in PubChem by several laboratories.
M1 antag = antagonists of rat M1 muscarinic receptor; P08482; CHO-M1 cells, Fluo-4 calcium, ACh EC80 antagonist mode; active compounds read low; B-score at 10 µM; hit rate 3.4% among 64,000; AID 628;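 active = calcium fluorescence response, raw or row-and-column corrected B-score, differing from the plate sample mean either way at a set confidence level, mostly lower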
SF-1 act = activates the human nuclear receptor SF-1; AID 522; activation, % at 10 µM; CHO-K1 Gal4-SF-1 LBD luciferase reporter; % increase over DMSO SF-1-specific signal; hit rate 1.9% among 65,000;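 active = activation above the mean activation of all tested compounds plus 3 SD, cut at about 50% in these data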
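Assay system – CHO-K1 cells with Gal4–hSF-1 LBD chimera plus Gal4-driven luciferase · Quantity – 4,000 cells per well · Times – compound added 1 h post-seeding, 20 h exposure at 37 °C, 5% CO2 · Measured by – luciferase light emission · Benchmarks – DMSO and mock-transfected background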
M1 agonist = M1 muscarinic receptor agonism; CHO-M1 cells, Fluo-4 calcium fluorescence, agonist mode; active compounds read high; B-score at 10 µM; hit rate 3% among 64,000;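 active = fluorescence rise, raw or as B-score row- and column-corrected plate score, outside the 99.7% band of its plate's samples, either direction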
D1 allo mod = allosterically modulates the human D1 dopamine receptor. P21728. HEK293 D1, CRE-luciferase, dopamine EC30 potentiation; actives deviate in either direction. B-score at 10 µM. hit rate 5.9% among 58,000;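 active = luminescence count or its row- and column-corrected plate score outside the 99.7% band of the plate's sample wells, on either side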
Target sequence (P21728 whole entry, looked up): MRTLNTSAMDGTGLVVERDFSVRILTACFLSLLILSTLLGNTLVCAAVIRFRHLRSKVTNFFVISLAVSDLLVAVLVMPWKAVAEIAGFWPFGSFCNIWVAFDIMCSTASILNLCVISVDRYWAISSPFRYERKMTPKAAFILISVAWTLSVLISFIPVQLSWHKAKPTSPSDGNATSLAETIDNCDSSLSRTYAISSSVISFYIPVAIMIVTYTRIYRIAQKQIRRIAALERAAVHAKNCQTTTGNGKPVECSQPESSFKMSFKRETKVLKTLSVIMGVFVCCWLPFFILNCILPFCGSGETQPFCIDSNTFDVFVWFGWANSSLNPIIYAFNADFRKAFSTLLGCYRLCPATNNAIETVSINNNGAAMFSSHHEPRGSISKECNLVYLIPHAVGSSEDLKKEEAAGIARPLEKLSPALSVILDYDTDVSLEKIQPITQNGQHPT
RORA act = activates the human nuclear receptor RORA | hit rate 1.5% among 65,000 | CHO-K1 Gal4-RORA LBD luciferase reporter, luminescence; percent increase over mock-subtracted basal signal | AID 560 | activation, % at 10 µM;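 active = activation above the mean of all tested compounds plus 3 SD, cut at about 49% in these data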
mHtt clearance = compounds clearing mutant huntingtin protein; inhibition, % at 1.5 µM; hit rate 0.42% among 47,000; HeLa Exon1htt(103Q)mCFP, aggregate imaging; zero = plate's median compound well;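 active = inhibition of aggregate fluorescence above about 70%, also judged a hit by eye on the cell image, limit read from the data, passing the limit was not always enough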;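 also: cells exposed to compound for three days before fixation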
D1 mod confirm = confirmation of human D1 dopamine receptor allosteric modulators. shares compounds with D1 allo mod. HEK293 D1 CRE-luciferase, dopamine EC30 potentiation; active compounds read high. luminescence at 10 µM. hit rate 88% among 2,200. AID 642;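 active = luminescence in either of two replicates above the same-plate mean plus 3 SD of the low-dose dopamine control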
D1 no dopamine = secondary test of D1 modulators: activity without dopamine; hit rate 0.8% among 1,900; HEK293 D1 CRE-luciferase, luminescence, no dopamine; active compounds read high; luminescence at 10 µM; shares compounds with D1 allo mod; AID 646; in the data active = luminescence above about 3900
Isoprot counter = counter-screen for D1 modulators: isoproterenol response in HEK293 cells; AID 647; hit rate 63% among 2,200; calls only at 10 µM; shares compounds with D1 allo mod; HEK293 D1 CRE-luciferase, isoproterenol EC30 counter-screen;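 active = luminescence in either replicate above plate mean of wells with a partly effective reference agonist dose plus 3 SD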;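 also: isoproterenol raises cAMP through native beta-adrenoceptor Gs so signal bypasses D1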
Hits are given with their value. An excerpt weighted towards active compounds, which were near 11% of everything screened.

Screening C=CCNS(=O)(=O)c1ccc2nsnc2c1 returned M1 antag inactive, SF-1 act inactive, M1 agonist inactive, D1 allo mod inactive and RORA act inactive.
For CC(=O)c1sc(-c2c(C)nc3sccn23)nc1C1CCCC1 the results were M1 antag inactive, SF-1 act inactive, M1 agonist inactive, D1 allo mod inactive and RORA act inactive.
`COc1ccc2[nH]c(=O)c(CN(CCCN(C)C)C(=O)Nc3ccc(F)cc3)cc2c1` gave M1 antag inactive, SF-1 act inactive, M1 agonist inactive, D1 allo mod inactive and RORA act inactive.
For CCOC(=O)c1ccc(N2C(=O)c3n[nH]c(C)c3C2c2ccco2)cc1 (configuration not stated) the results were M1 antag inactive, SF-1 act inactive, M1 agonist inactive, D1 allo mod inactive, RORA act inactive and mHtt clearance inactive.
For CCOc1ccc(C(=O)N2CCc3cc(OC)c(OC)cc3C2)cc1OCC the results were M1 antag inactive, SF-1 act inactive, M1 agonist inactive, D1 allo mod 4.6, RORA act inactive, mHtt clearance inactive, D1 mod confirm 15188, D1 no dopamine inactive and Isoprot counter active.
`CC(C)Cn1c(-c2cccs2)nc2nc3ccccc3nc21` gave M1 antag inactive, SF-1 act inactive, M1 agonist inactive, D1 allo mod 4.7, RORA act inactive, D1 mod confirm 10104, D1 no dopamine inactive and Isoprot counter inactive.
CC1CN(c2nnnn2-c2ccccc2)CC(C)O1 (configuration not stated) was read as M1 antag inactive, SF-1 act inactive, M1 agonist inactive, D1 allo mod inactive and RORA act inactive.
Screening CSc1ccccc1NC(=O)c1onc(C)c1Cl returned M1 antag inactive, SF-1 act inactive, M1 agonist inactive, D1 allo mod 1.6, RORA act inactive, D1 mod confirm 7308, D1 no dopamine inactive and Isoprot counter inactive.
Screening CCC(Sc1nc2n[nH]c(C)c2c(=N)n1-c1cccc(Cl)c1)C(=O)NCCOC (configuration not stated) returned M1 antag inactive, SF-1 act inactive, M1 agonist inactive, D1 allo mod 5.1, RORA act inactive, mHtt clearance inactive, D1 mod confirm 11752, D1 no dopamine inactive and Isoprot counter active.
C=CCSC1=C(C#N)C(c2ccc(OCC)cc2)CC(=O)N1 (configuration not stated) was read as M1 antag inactive, SF-1 act inactive, M1 agonist inactive, D1 allo mod inactive, RORA act inactive and mHtt clearance inactive.
Screening Cc1ccc(-n2ncc3c(=O)n(CC(=O)NC4CCCCC4)cnc32)cc1C returned M1 antag inactive, SF-1 act inactive, M1 agonist inactive, D1 allo mod inactive and RORA act inactive.
Screening N#Cc1c(N)sc2c1CCCCCC2 returned M1 antag inactive, SF-1 act inactive, M1 agonist inactive, D1 allo mod 5.8, RORA act inactive, D1 mod confirm 13464, D1 no dopamine inactive and Isoprot counter inactive.
`CCOC(=O)N1CCC(N2Cc3cccc(C(=O)NCc4ccc(OC)cc4)c3C2=O)CC1` gave SF-1 act inactive, D1 allo mod inactive and RORA act inactive.
`COC(=O)c1c(N)c(C#N)c(C)n1-c1ccccc1` gave M1 antag inactive, SF-1 act inactive, M1 agonist inactive, D1 allo mod 3, RORA act inactive, mHtt clearance inactive, D1 mod confirm 8468, D1 no dopamine inactive and Isoprot counter active.
For COC(=O)c1cc(NC2c3ncccc3C(=O)N2Cc2ccccc2)cc(C(=O)OC)c1 (configuration not stated) the results were M1 antag inactive, SF-1 act inactive, M1 agonist inactive, D1 allo mod 19, RORA act inactive, D1 mod confirm 20824, D1 no dopamine inactive and Isoprot counter active.
O=C1OC2(CCCCC2)OC(=O)C1=CNc1ccc2c(c1)OCO2 was read as M1 antag inactive, SF-1 act inactive, M1 agonist inactive, D1 allo mod inactive and RORA act inactive.
Screening Cc1cc(C(=O)NCc2cccs2)c(C)o1 returned M1 antag inactive, SF-1 act inactive, M1 agonist inactive, D1 allo mod inactive, RORA act inactive and mHtt clearance inactive.
CCn1c(NC(=O)Nc2ccccc2OC)nc2ccccc21 was read as M1 antag inactive, SF-1 act inactive, M1 agonist inactive and RORA act inactive.
For Cc1nnc(NC(=O)CSCc2ccccc2)s1 the results were mHtt clearance inactive.
Screening O=C(CSc1nc2ccccc2c(=O)n1-c1ccc(Cl)cc1)c1ccco1 returned M1 antag inactive, SF-1 act inactive, M1 agonist inactive, D1 allo mod inactive, RORA act inactive and mHtt clearance inactive.
Screening C1=Nc2c(NCc3ccccc3)ncnc2Oc2ccccc21 returned M1 antag inactive, SF-1 act inactive, M1 agonist inactive, D1 allo mod 8, RORA act inactive, mHtt clearance inactive, D1 mod confirm 10088, D1 no dopamine inactive and Isoprot counter active.
Cc1nc(C)c(C(=O)Nc2ccc(Oc3ccccc3)cc2)o1 was read as M1 antag inactive, SF-1 act inactive, M1 agonist inactive, D1 allo mod inactive and RORA act inactive.
COc1ccc(C(=O)COC(=O)CCN=C2NS(=O)(=O)c3ccccc32)cc1OC was read as M1 antag inactive, SF-1 act inactive, M1 agonist inactive, D1 allo mod 4.6, RORA act inactive, mHtt clearance inactive, D1 mod confirm 13264, D1 no dopamine inactive and Isoprot counter active.
Screening CCOc1ccc(Cc2nc(-c3nonc3N)no2)cc1OCC returned M1 antag inactive, SF-1 act inactive, M1 agonist inactive, D1 allo mod 7.7, RORA act inactive, D1 mod confirm 13988, D1 no dopamine inactive and Isoprot counter active.
Cc1cc(C)c(S(=O)(=O)N2CCN(c3nc4c(c(=O)n(C)c(=O)n4C)n3C)CC2)c(C)c1 was read as M1 antag inactive, SF-1 act inactive, M1 agonist inactive, D1 allo mod inactive and RORA act inactive.
CCc1nnc(NC(=O)CN2CCN(c3ccc(Cl)cc3)CC2)s1 was read as mHtt clearance inactive.
CCOc1ccc(-c2nnn(CC(=O)c3ccc4c(c3)OCCO4)n2)cc1OCC was read as M1 antag inactive, SF-1 act inactive, M1 agonist inactive, D1 allo mod 9.3, RORA act inactive, D1 mod confirm 18056, D1 no dopamine inactive and Isoprot counter active.
